Assay results reported in ChEMBL document CHEMBL1136453, “New classes of antibacterial oxazolidinones with C-5, methylene O-linked heterocyclic side chains” (2003).
In brackets after ≈: the same amount, converted by molar mass.

Legend:
[1] = In vivo antibacterial activity against Staphylococcus aureus after intravenous administration (5 mg/kg) in mice using (MTT) mouse thigh test
[2] = system: Staphylococcus aureus; experiment: In vitro minimum inhibitory concentration against Staphylococcus aureus Oxford; format: functional; conditions: Staphylococcus aureus; read-out: MIC
[3] = system: Streptococcus pyogenes; experiment: In vitro minimum inhibitory concentration against Streptococcus pyogenes penicillin sensitive; format: functional
In short: (§1)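 Agar dilution per NCCLS protocol with doubling dilutions from 128 to 0.008 mg/L, incubated at 37 °C. Strains came from an in-house culture collection. MIC reported in mg/L.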

[4] = system: Staphylococcus aureus; experiment: In vitro minimum inhibitory concentration against Staphylococcus aureus MRQR; format: functional
[5] = system: Enterococcus faecalis; experiment: In vitro minimum inhibitory concentration against Enterococcus faecalis; format: functional
In short: as §1

[6] = system: Staphylococcus aureus; experiment: In vivo antibacterial activity against Staphylococcus aureus after intravenous administration (10 mg/kg) in mice using (MTT) mouse thigh test
[7] = system: Staphylococcus aureus; experiment: In vitro minimum inhibitory concentration against coagulase negative Staphylococcus aureus methicillin resistant (CNSMR); format: functional
[8] = system: Mus musculus; experiment: In vivo antibacterial activity against Staphylococcus aureus after intravenous administration (5 mg/kg) in mice using (MTT) mouse thigh test
[9] = system: Mus musculus; experiment: In vivo antibacterial activity against Staphylococcus aureus after intravenous administration (10 mg/kg) in mice using (MTT) mouse thigh test

Compound O=CN1CC=C(c2c(F)cc(N3C[C@H](COc4ccon4)OC3=O)cc2F)CC1 has an Activity [1] of -0.01, an MIC [2] of 0.25 µg/mL (≈ 0.617 µM) and an MIC [3] of 0.5 µg/mL (≈ 1.23 µM). For the same compound, the MIC [4] was 0.5 µg/mL (≈ 1.23 µM), the MIC [5] was 1 µg/mL (≈ 2.47 µM) and the Activity [6] was 0.43. The MIC [7] was 0.5 µg/mL (≈ 1.23 µM).

Work on O=C(CO)N1CC=C(c2ccc(N3C[C@H](COc4ccon4)OC3=O)cc2F)CC1 yielded an Activity [1] of 0.71, an MIC [2] of 0.25 µg/mL (≈ 0.599 µM) and an MIC [3] of 0.5 µg/mL (≈ 1.2 µM). For the same compound, the MIC [4] was 0.5 µg/mL (≈ 1.2 µM), the MIC [5] was 1 µg/mL (≈ 2.4 µM) and the Activity [6] was 1.2. For the same compound, the MIC [7] was 0.5 µg/mL (≈ 1.2 µM).

For Cc1no[n+]([O-])c1OC[C@H]1CN(c2ccc(C3=CCOCC3)c(F)c2)C(=O)O1, the Activity [1] was 0.03, the MIC [2] was 1 µg/mL (≈ 2.56 µM) and the MIC [3] was 4 µg/mL (≈ 10.2 µM). It also gave an MIC [4] of 2 µg/mL (≈ 5.11 µM), an MIC [5] of 2 µg/mL (≈ 5.11 µM) and an Activity [6] of 0.2. The MIC [7] was 2 µg/mL (≈ 5.11 µM).

Compound C[C@H](O)C(=O)N1CC=C(c2ccc(N3C[C@H](COc4cnsn4)OC3=O)cc2F)CC1 has an Activity [1] of 0.43, an MIC [2] of 0.25 µg/mL (≈ 0.557 µM) and an MIC [3] of 1 µg/mL (≈ 2.23 µM). The MIC [4] was 0.5 µg/mL (≈ 1.11 µM), the MIC [5] was 1 µg/mL (≈ 2.23 µM) and the Activity [6] was 1.14. The MIC [7] was 0.5 µg/mL (≈ 1.11 µM).

For O=C([C@@H](O)CO)N1CC=C(c2c(F)cc(N3C[C@H](CO)OC3=O)cc2F)CC1, the Activity [1] was 0.59, the MIC [2] was 0.25 µg/mL (≈ 0.628 µM) and the MIC [3] was 0.5 µg/mL (≈ 1.26 µM). For the same compound, the MIC [4] was 0.5 µg/mL (≈ 1.26 µM), the MIC [5] was 1 µg/mL (≈ 2.51 µM) and the Activity [6] was 1.01. It also gave an MIC [7] of 0.25 µg/mL (≈ 0.628 µM).

In the case of CC(O)C(=O)N1CC=C(c2c(F)cc(N3C[C@H](COc4ccon4)OC3=O)cc2F)CC1 (single isomer, unassigned), the Activity [1] was 0.49, the MIC [2] was 0.5 µg/mL (≈ 1.11 µM) and the MIC [3] was 1 µg/mL (≈ 2.23 µM). For the same compound, the MIC [4] was 0.5 µg/mL (≈ 1.11 µM), the MIC [5] was 1 µg/mL (≈ 2.23 µM) and the Activity [6] was 1.02. It also gave an MIC [7] of 0.5 µg/mL (≈ 1.11 µM).

In the case of CC(=O)NC[C@H]1CN(c2ccc(N3CCOCC3)c(F)c2)C(=O)O1 [LINEZOLID], the Activity [8] was 0.05, the MIC [2] was 0.5 µg/mL (≈ 1.48 µM) and the MIC [3] was 1 µg/mL (≈ 2.96 µM). The MIC [4] was 1 µg/mL (≈ 2.96 µM), the Activity [9] was 1.4 and the MIC [7] was 0.5 µg/mL (≈ 1.48 µM).

In the case of O=C([C@@H](O)CO)N1CC=C(c2c(F)cc(N3C[C@H](COc4ccon4)OC3=O)cc2F)CC1 [POSIZOLID], the Activity [1] was 0.7, the MIC [2] was 0.25 µg/mL (≈ 0.537 µM) and the MIC [3] was 0.25 µg/mL (≈ 0.537 µM). For the same compound, the MIC [4] was 0.5 µg/mL (≈ 1.07 µM), the MIC [5] was 0.5 µg/mL (≈ 1.07 µM) and the Activity [6] was 0.98. The MIC [7] was 0.5 µg/mL (≈ 1.07 µM).
